An excerpt weighted towards active compounds, which were near 2.1% of everything screened.
GRK2 inh = inhibitors of human GRK2 displacing RNA aptamer. P25098. inhibition of aptamer binding, % at 10 µM. actives 0.59% (n = 330,000). bead flow cytometry, FAM-aptamer displacement from GRK2;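 active = inhibition of aptamer binding above 40%, roughly 3 SD of noise, on plates passing a quality check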;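 note: median bead fluorescence of bound FAM aptamer so fluorescent compounds give negative values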
Target sequence (P25098 whole entry, looked up): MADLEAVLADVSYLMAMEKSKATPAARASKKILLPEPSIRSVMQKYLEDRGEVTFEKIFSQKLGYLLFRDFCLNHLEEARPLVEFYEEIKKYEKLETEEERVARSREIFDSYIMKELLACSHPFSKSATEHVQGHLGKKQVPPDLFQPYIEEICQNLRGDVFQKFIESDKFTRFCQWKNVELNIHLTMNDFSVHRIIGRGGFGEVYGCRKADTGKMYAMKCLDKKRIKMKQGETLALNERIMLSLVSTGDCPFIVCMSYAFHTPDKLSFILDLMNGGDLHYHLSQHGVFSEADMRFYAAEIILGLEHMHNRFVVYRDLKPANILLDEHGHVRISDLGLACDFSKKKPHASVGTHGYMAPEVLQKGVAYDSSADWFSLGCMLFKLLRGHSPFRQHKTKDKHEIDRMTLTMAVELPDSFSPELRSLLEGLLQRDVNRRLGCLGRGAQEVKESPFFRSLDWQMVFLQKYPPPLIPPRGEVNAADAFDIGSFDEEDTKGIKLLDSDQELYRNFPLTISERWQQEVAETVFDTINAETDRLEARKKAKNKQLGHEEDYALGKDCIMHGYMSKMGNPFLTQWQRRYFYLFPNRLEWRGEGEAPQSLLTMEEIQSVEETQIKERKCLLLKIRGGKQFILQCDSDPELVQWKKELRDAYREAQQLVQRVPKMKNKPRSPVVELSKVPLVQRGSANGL
SUMO1-SIM PPI = SUMO1-SIM interaction modulation | actives 0.33% (n = 360,000) | P63165 | SUMO1 binding to a labelled peptide, TR-FRET, 1 h | inhibition, % at 20 µM; in the data active = inhibition above about 37%
LMPTP inh = blocks human LMPTP phosphatase; P24666; recombinant LMPTP-A, OMFP fluorogenic substrate, fluorescence intensity; inhibition, % at 20 µM; actives 0.22% (n = 360,000); AID 651560;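 active = compounds that cut the enzyme signal by at least half of the control window in the single-dose screen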
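Test system: LMPTP-A phosphatase enzyme; input: 0.625 nM LMPTP-A final; reagent: OMFP substrate, 400 µM final; compound dosing: 20 µM single dose, 3% DMSO; incubation: 50 min dark incubation at room temperature; measured by: endpoint fluorescence intensity from OMFP dephosphorylation; measure: % inhibition relative to no-enzyme and uninhibited control wells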
STEP block = blocks human striatal-enriched tyrosine phosphatase; inhibition, % at 20 µM; AID 588621; P54829; actives 0.25% (n = 360,000); recombinant STEP, OMFP fluorogenic substrate, fluorescence;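 active = inhibition at 20 µM, scaled per plate between control wells, above about 37%, limit read from the data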
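System: STEP (striatal-enriched tyrosine phosphatase) enzyme, cell-free; medium: Bis-Tris pH 6.0 buffer with DTT, detergent; dosing: 20 µM, 1% DMSO; times: reaction 20 min, ambient temperature; detection: fluorescence, 480/540 nm; read-out basis: normalized % inhibition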
DNMT1 inh = DNMT1 (human) enzyme inhibition; P26358; DNMT1 molecular beacon, Hinp1I cleavage, fluorescence; inhibition (reported as % activation of signal), % at 10 µM; actives 0.83% (n = 360,000); AID 588458; in the data active = inhibition above about 50%
Scp1 inh = Scp-1 (human) phosphatase inhibition; actives 0.88% (n = 340,000); Recombinant Scp1, phosphopeptide, malachite green phosphate absorbance; AID 493091; inhibition, % at 20 µM;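 active = inhibition above about 50% at 20 µM, limit read from the data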
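Test system – truncated SCP-1 phosphatase (76-261aa) · Reagent – Phosphorylated 17-residue peptide substrate · Incubation – 45 min room-temperature reaction, 5 min colour, 30 min stabiliser · Detection – colorimetric phosphate reagent with accelerator and stabiliser, absorbance at 630 nm · Measure – % inhibition at 20 µM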
Large screens that a line does not name were inactive.

Cc1ccc(C(=O)Nc2nnc(CC(=O)N/N=C/c3ccncc3)s2)cc1	none
CCC1CCCCN1CCCNC(=O)CN1C(=O)COc2ccc(S(=O)(=O)N3CCC(C)CC3)cc21 (centres undefined)	SUMO1-SIM PPI 40
CCCCNC(=O)c1nc(C2CCN(S(=O)(=O)c3c(F)cccc3F)CC2)oc1-c1ccccc1	none (no result: GRK2 inh, Scp1 inh)
CC(=O)c1cccc(NC(=O)c2cccc(N3C(=O)c4ccccc4C3=O)c2)c1	SUMO1-SIM PPI 61.3
Nc1nc(-c2ccco2)cs1	none
COc1ccc(CC2(CO)CCN(S(=O)(=O)c3c(C)nn(C)c3Cl)CC2)cc1	none
CC(Nc1cc(C)cc(C)c1)=[N+](C)CCNS(=O)(=O)c1ccc(Cl)cc1	GRK2 inh 48
c1ccc(-c2nc(NC3CCCC3)c3ccccc3n2)cc1	LMPTP inh 62.2
COCCNC(=O)C1(C)CCCN(Cc2cn(C)c3ccccc23)C1 (centres undefined)	none (no result: GRK2 inh, Scp1 inh)
COc1ccc(S(=O)(=O)N(C)C[C@@H]2OCc3cnnn3CCCC(=O)N([C@H](C)CO)C[C@@H]2C)cc1	none (no result: GRK2 inh, Scp1 inh)
Cc1cc(C)n(Cc2ccc(C(=O)O)cc2)n1	none
Cc1ccc(C)c(S(=O)(=O)Nc2cc(SCC(=O)O)c(O)c3ccccc23)c1	SUMO1-SIM PPI 91
Cc1cc(C)c2c(c1)C1C=CCC1C(c1ccc(S(=O)(=O)N3CCOCC3)cc1)N2 (centres undefined)	none
CC(C)C[C@H]1CN(CCCC[C@@H]2CNC(=O)C(=O)N2Cc2ccccc2)C(=O)C(=O)N1CCc1ccccc1	none (no result: GRK2 inh, STEP block, DNMT1 inh, Scp1 inh)
O=C(c1ccc2c(=O)n(CCc3ccccc3)c(=O)[nH]c2c1)N1CCN(c2ccc(F)cc2)CC1	none
Cc1ccc(S(=O)(=O)N2[C@@H](c3ccc(Br)cc3)C(C(=O)O)=CC[C@H]2c2cccs2)cc1	none
COc1cccc2c1C(=O)c1c(O)c3c(c(O)c1C2=O)C[C@@](O)(C(=O)CO)C[C@@H]3O[C@H]1C[C@H](N)[C@H](O)[C@H](C)O1	none
Nc1ccn(Cc2ccc(F)cc2)n1	SUMO1-SIM PPI 75.6
O=C(COC(=O)c1ccc(F)c(S(=O)(=O)N2CCOCC2)c1)Nc1ccc2[nH]c(=O)[nH]c2c1	SUMO1-SIM PPI 61
COC(=O)c1ccc2nc(-c3ccc(C#N)cc3)c(Cc3cccc(F)c3)n2c1	none (no result: GRK2 inh, Scp1 inh)
CC(C)Nc1ccc(Nc2ccnc3cc4ccccc4cc23)cc1	DNMT1 inh 66
Cc1cc(=O)oc2cc(OCC(=O)Nc3ccccc3C(N)=O)c(Cl)cc12	SUMO1-SIM PPI 61.9
CN(C)c1ccccc1-c1cc(NC=O)c2ncc(-c3cccc(C(F)(F)F)c3)n2c1	DNMT1 inh active (no result: GRK2 inh, Scp1 inh)
Cc1ccc(C(=O)N2CCN(S(=O)(=O)c3ccccc3[N+](=O)[O-])CC2)o1	none
Cc1cc(=O)oc2cc(OCC(=O)Nc3cccc(S(=O)(=O)N(C)C)c3)ccc12	GRK2 inh 56
O=C(O)c1ccc(N2C(=O)/C(=C/c3ccc(-c4ccc([N+](=O)[O-])cc4)o3)C=C2c2ccccc2)cc1	SUMO1-SIM PPI 102.6, LMPTP inh 79.1, STEP block 87.4, DNMT1 inh 80.9, Scp1 inh 66.4
N#CCC(=O)N/N=C/c1ccc(N2N=C(c3ccccc3)CC2c2ccccc2)cc1 (centres undefined)	GRK2 inh 67.0
COc1ccc(/C(C)=N/NC(=O)c2nnn(-c3nonc3N)c2-c2ccccc2)cc1	LMPTP inh 52.0
Cc1[nH]n(-c2ccccc2)c(=S)c1C=Nc1cccc([N+](=O)[O-])c1	Scp1 inh 87
O=C(O)c1cc(Cl)c2c(c1)[C@@H]1C=CC[C@@H]1[C@H](c1ccc(S(=O)(=O)N3CCOCC3)cc1)N2	SUMO1-SIM PPI 41.8
COc1ccc2[nH]c(O)c(N=NC(=O)c3ccc(NS(=O)(=O)c4cccs4)cc3)c2c1	none
CCc1nnc(NC(=O)CSc2nnc(-c3ccc(OC)cc3)n2C)s1	none
COc1ccccc1NC(=O)N(C)C[C@@H]1OCc2cnnn2CCCC(=O)N([C@@H](C)CO)C[C@@H]1C	none (no result: GRK2 inh, Scp1 inh)
O=c1[nH]nc(Cc2ccccc2)c2ccccc12	none
CCN(CC)c1ccc(C(=O)NNC(=O)C2CSC3(C)CCC(=O)N23)cc1 (centres undefined)	none
Cc1ccc(C(=O)O)cc1N1C(=O)c2cccc3c([N+](=O)[O-])ccc(c23)C1=O	DNMT1 inh 59.9 (no result: GRK2 inh)
O=C1c2cccc3cc([N+](=O)[O-])cc(c23)C(=O)N1CCN1CCCC1	DNMT1 inh 70 (no result: GRK2 inh)
O=C(O)c1ccc(N=Nc2c(O)[nH]c3cc(Cl)ccc23)cc1	Scp1 inh 56
CC(=Cc1ccccc1)C=C1SC(=S)N(CCCC(=O)Nc2ccc(C(=O)O)cc2)C1=O	LMPTP inh 61.4 (no result: GRK2 inh, Scp1 inh)
Cc1ccc(C(=O)Nc2nnc(CC(=O)N/N=C/c3ccc(O)c(O)c3)s2)cc1	GRK2 inh 62, SUMO1-SIM PPI 96
Cc1ccc(S(=O)(=O)/N=C2/NC(=O)/C(=C\c3ccco3)S2)cc1	none
COCC(=O)OC1CCn2c1nc1c2C(=O)C(C)=C(NC(C)=O)C1=O (centres undefined)	DNMT1 inh 88 (no result: GRK2 inh)
CCOC(=O)C1=C(C)NC(SC)=NC1c1ccc(OC)cc1 (centres undefined)	none
CCOC(=O)/C(C#N)=N/Nc1ccc(S(=O)(=O)N2CCc3ccccc32)cc1	GRK2 inh 82.0
CC(=O)NC1(C(F)(F)F)NC(=O)N(CCc2ccccc2)C1=O (centres undefined)	SUMO1-SIM PPI 44
Cc1ccc(S(=O)(=O)NC(=O)C2(C)CCN2C(=O)Cc2cccs2)nc1 (centres undefined)	none (no result: GRK2 inh, Scp1 inh)
CCOC(=O)C1Nc2ccc(C(=O)O)cc2C2C=CCC12 (centres undefined)	SUMO1-SIM PPI 48.1, STEP block 42.2, DNMT1 inh 59.8
O=C(COC(=O)c1ccc(-c2cnc3ccccc3n2)cc1)c1ccccc1	SUMO1-SIM PPI 41
CCN(CC)C(=O)[C@H]1C[C@H](CC(=O)NC(C)(C)C)C(=O)N2CCc3c([nH]c4cc(-c5ccco5)ccc34)[C@]12C	GRK2 inh 44
CCCCNC(=O)C[C@@H]1C[C@@]2(C(=O)OCC)CCC=C2N(Cc2ccc(Cl)cc2Cl)C1=O	none (no result: GRK2 inh, STEP block, DNMT1 inh, Scp1 inh)
O=[N+]([O-])c1cc(C(F)(F)F)ccc1NCCc1ccccn1	none
O=C(O)CCC(=O)Nc1cc(C(F)(F)F)cc(C(F)(F)F)c1	SUMO1-SIM PPI 44.3
COC1=CC(=O)c2nc(Cl)ccc2C1=O	SUMO1-SIM PPI 44.9, DNMT1 inh 85.0 (no result: GRK2 inh, Scp1 inh)
O=C(COC(=O)c1ccc(F)c(S(=O)(=O)N2CCOCC2)c1)NC1CC1	none
O=C(O)c1ccc(S(=O)(=O)/N=C2\C=C(Nc3ccccc3F)C(=O)c3ccccc32)cc1	SUMO1-SIM PPI 75, DNMT1 inh 74
Oc1ccc(N=C/C=C/c2ccc(Br)cc2)cc1-c1nc2ccccc2s1	GRK2 inh 41 (no result: SUMO1-SIM PPI, LMPTP inh, STEP block, DNMT1 inh, Scp1 inh)
